Results from different studies.
Medium: plasma

Compound | test system | conditions | endpoint | result
CC(C)(C)[C@H](NC(=O)[C@H](CCONC(=N)N)NC(=O)Cc1ccc(CNC(=N)N)cc1)C(=O)N[C@@H](CCONC(=N)N)C(=O)NCc1ccc(C(=N)N)cc1 | male Sprague-Dawley rat | intraperitoneal, 2.5 mg/kg | AUC(0-t) | 9350 ng·h/mL
CCCCCn1cc(C(=O)Nc2cccc3ccccc23)c2ccccc21 | male Long-Evans rat | intraperitoneal, 3 mg/kg | AUC(0-inf) | 5960 ng·h/mL
O=C([O-])C(=O)[O-].[NH-][C@@H]1CCCC[C@H]1[NH-].[Pt+4] (relative stereo) | rat | oral, 10 mg/kg | AUC(0-inf) | 170 ng·h/mL
CN(C)C(=O)Oc1cc(OC(=O)N(C)C)cc(-c2cc3ccc(O)cc3o2)c1 | male rat | oral, 5 mg/kg | AUC(0-inf) | 26.2 ng·h/mL
[2H]C([2H])(c1cc(F)c(F)cc1F)n1c(=O)n(Cc2ncn(C)n2)c(=O)[nH]/c1=N\c1cc2cn(C)nc2cc1Cl | male Sprague-Dawley rat | intravenous, 5 mg/kg | AUC(0-t) | 78000 ng·h/mL
N=c1c2c(-c3ccccc3)c(-c3ccccc3)n(Cc3ccccc3)c2ncn1[C@H]1CC[C@H](O)CC1 | male Sprague-Dawley rat | intravenous, 2 mg/kg, single dose | AUC(0-inf) | 1700 ng·h/mL
CCC[C@@](N)(CO)CCc1ccc(OCCCCCC(C)C)cc1 | rat | oral, 10 mg/kg | AUC(0-t) | 1.44 µM·h
Cl.Cl.O=C(CCN1CCCCC1)c1ccc(-c2ccc(C(=O)CCN3CCCCC3)cc2)cc1 | Sprague-Dawley rat | intravenous, 5 mg/kg | AUC(0-t) | 251 ng·h/mL
Cn1cnc(Cn2c(=O)[nH]/c(=N\c3cc4cn(C)nc4cc3Cl)n(Cc3cc(F)c(F)cc3F)c2=O)n1 | male Sprague-Dawley rat | intravenous, 5 mg/kg | AUC(0-t) | 81000 ng·h/mL
CCCCCn1nc(C(=O)Nc2cccc3ccccc23)c2ccccc21 | male Long-Evans rat | intraperitoneal, 3 mg/kg | AUC(0-inf) | 314 ng·h/mL
[2H]C([2H])([2H])n1cc2cc(Nc3nc(=O)n(Cc4ncn(C)n4)c(=O)n3Cc3cc(F)c(F)cc3F)c(Cl)cc2n1 | male Sprague-Dawley rat | oral, 25 mg/kg | AUC(0-t) | 334000 ng·h/mL
COC(=O)C(NC(=O)c1cn(CCCCCF)c2ccccc12)C(C)(C)C (stereo not drawn) | male Sprague-Dawley rat | subcutaneous, 100 µg/kg | AUC(0-t) | 17 ng·h/mL
